Measurements as given in ChEMBL document CHEMBL4339182, “Pyridine and nitro-phenyl linked 1,3,4-thiadiazoles as MDR-TB inhibitors” (Eur J Med Chem, 2019).
In brackets after ≈: the same amount, converted by molar mass.

What was measured:
[1] = system: Mycobacterium tuberculosis; assay: Antimycobacterial activity against Mycobacterium tuberculosis MDR-TB incubated for 12 to 28 days by agar dilution method; type: functional
Procedure, shortened: (§1)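 Conventional Lowenstein-Jensen agar dilution. Compound stock dilutions in DMSO (200 to 1.56 µg/mL) were added to liquid L.J. medium, which was then sterilized by inspissation. Culture was harvested in 0.85% saline. Tubes were kept 24 h at 37 °C, streaked with 5 x 10⁴ bacilli per tube, and incubated at 37 °C. Growth was read at days 12, 22 and 28 against drug-free controls. MIC was the lowest concentration giving no colonies or fewer than 20 (≥99% inhibition), converted from µg/mL to µM.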

Vero = assay: Cytotoxicity against African green monkey Vero cells assessed as reduction in cell viability incubated for 72 hrs by MTT assay; type: cell-based; conditions: Chlorocebus sabaeus
Procedure, shortened: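 Vero cells were grown in DMEM with 2 mM Na₂CO₃ and 10% FBS at 37 °C under 5% CO₂ until confluent, then diluted in PBS. Compounds came from DMSO stocks diluted in medium, with 1% DMSO final. Exposure was 72 h at 37 °C. Monolayers were washed with warm HBSS, then MTS-PMS was added for 3 h and absorbance read at 490 nm.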

[2] = system: Mycobacterium tuberculosis; assay: Antimycobacterial activity against Mycobacterium tuberculosis H37Rv incubated for 12 to 28 days by agar dilution method; type: functional; procedure, shortened: as §1
[3] = system: Mycobacterium tuberculosis; assay: Antimycobacterial activity against Mycobacterium tuberculosis H37Rv ATCC 27294 by microplate alamar blue assay; type: functional

O=C(Nc1nnc(-c2ccc([N+](=O)[O-])cc2)s1)c1ccco1
MIC90 [1]: 9.87 µM (≈ 3.12 µg/mL)
IC50 (Vero): 306 µM
MIC90 [2]: 9.87 µM (≈ 3.12 µg/mL)

CCCC(=O)Nc1nnc(-c2cccc([N+](=O)[O-])c2)s1
MIC90 [1]: > 200 µM
MIC90 [2]: 42 µM (≈ 12.3 µg/mL)

CC(Cl)CC(=O)Nc1nnc(-c2ccncc2)s1 (stereo not drawn)
MIC90 [1]: > 200 µM
MIC90 [2]: > 200 µM

O=C(CCl)Nc1nnc(-c2ccncc2)s1
MIC90 [1]: > 200 µM
MIC90 [2]: 196 µM (≈ 49.9 µg/mL)

Cc1ccc(C(=O)Nc2nnc(-c3ccc([N+](=O)[O-])cc3)s2)cc1
MIC90 [1]: 147 µM (≈ 50 µg/mL)
IC50 (Vero): 310 µM
MIC90 [2]: 18.4 µM (≈ 6.26 µg/mL)

CCCC(=O)Nc1nnc(-c2ccc([N+](=O)[O-])cc2)s1
MIC90 [1]: 171 µM (≈ 50 µg/mL)
IC50 (Vero): 301 µM
MIC90 [2]: 42 µM (≈ 12.3 µg/mL)

O=C(CCCCl)Nc1nnc(-c2cccc([N+](=O)[O-])c2)s1
MIC90 [1]: > 200 µM
MIC90 [2]: 153 µM (≈ 50 µg/mL)

CCCCC(=O)Nc1nnc(-c2ccc([N+](=O)[O-])cc2)s1
MIC90 [1]: 163 µM (≈ 49.9 µg/mL)
IC50 (Vero): 278 µM
MIC90 [2]: 40 µM (≈ 12.3 µg/mL)

O=C(Cl)CCCCC(=O)Nc1nnc(-c2ccc([N+](=O)[O-])cc2)s1
MIC90 [1]: 271 µM (≈ 99.9 µg/mL)
MIC90 [2]: 135 µM (≈ 49.8 µg/mL)

O=C(Nc1nnc(-c2cccc([N+](=O)[O-])c2)s1)c1cccs1
MIC90 [1]: > 200 µM
MIC90 [2]: 301 µM (≈ 100 µg/mL)

O=C(Nc1nnc(-c2ccc([N+](=O)[O-])cc2)s1)c1cccs1
MIC90 [1]: > 200 µM
MIC90 [2]: > 200 µM

CO[C@H]1/C=C/O[C@@]2(C)Oc3c(C)c(O)c4c(O)c(c(/C=N/N5CCN(C)CC5)c(O)c4c3C2=O)NC(=O)/C(C)=C\C=C\[C@H](C)[C@H](O)[C@@H](C)[C@@H](O)[C@@H](C)[C@H](OC(C)=O)[C@@H]1C [RIFAMPIN]
MIC90 [1]: 128 µM (≈ 105 µg/mL)
MIC90 [2]: 0.152 µM (≈ 0.125 µg/mL)

O=[N+]([O-])c1ccc(CSc2nnc(-c3ccc([N+](=O)[O-])o3)s2)cc1
MIC90 [3]: 3.13 µg/mL (≈ 8.59 µM)

O=C(Nc1nnc(-c2cccc([N+](=O)[O-])c2)s1)c1ccco1
MIC90 [1]: 39 µM (≈ 12.3 µg/mL)
IC50 (Vero): 312 µM
MIC90 [2]: 19 µM (≈ 6.01 µg/mL)

O=C(CCl)Nc1nnc(-c2cccc([N+](=O)[O-])c2)s1
MIC90 [1]: > 200 µM
MIC90 [2]: 21 µM (≈ 6.27 µg/mL)

CCCC(=O)Nc1nnc(-c2ccncc2)s1
MIC90 [1]: > 200 µM
MIC90 [2]: 201 µM (≈ 49.9 µg/mL)

CCCCC(=O)Nc1nnc(-c2cccc([N+](=O)[O-])c2)s1
MIC90 [1]: 163 µM (≈ 49.9 µg/mL)
IC50 (Vero): 289 µM
MIC90 [2]: 40 µM (≈ 12.3 µg/mL)

O=C(CCl)Nc1nnc(-c2ccc([N+](=O)[O-])cc2)s1
MIC90 [1]: > 200 µM
MIC90 [2]: 168 µM (≈ 50.2 µg/mL)

O=C(CSc1nnc(-c2ccc([N+](=O)[O-])o2)s1)Oc1ccccc1
MIC90 [3]: 0.78 µg/mL (≈ 2.15 µM)

CCC(=O)Nc1nnc(-c2cccc([N+](=O)[O-])c2)s1
MIC90 [1]: > 200 µM
MIC90 [2]: 89 µM (≈ 24.8 µg/mL)

O=C(Nc1nnc(-c2ccc([N+](=O)[O-])cc2)s1)c1ccc([N+](=O)[O-])cc1
MIC90 [1]: 67 µM (≈ 24.9 µg/mL)
IC50 (Vero): 290 µM
MIC90 [2]: 16.8 µM (≈ 6.25 µg/mL)

O=C(Nc1nnc(-c2ccncc2)s1)c1ccc([N+](=O)[O-])cc1
MIC90 [1]: 76 µM (≈ 24.9 µg/mL)
IC50 (Vero): 369 µM
MIC90 [2]: 9.93 µM (≈ 3.25 µg/mL)

CC(C)(C)C(=O)Nc1nnc(-c2ccc([N+](=O)[O-])cc2)s1
MIC90 [1]: > 200 µM
MIC90 [2]: 204 µM (≈ 62.5 µg/mL)

O=C(Nc1nnc(-c2ccc([N+](=O)[O-])cc2)s1)C(Cl)(Cl)Cl
MIC90 [1]: > 200 µM
MIC90 [2]: 273 µM (≈ 100 µg/mL)

O=C(Nc1nnc(-c2cccc([N+](=O)[O-])c2)s1)c1ccccc1
MIC90 [1]: > 200 µM
MIC90 [2]: 38 µM (≈ 12.4 µg/mL)

O=C(Cl)CCCCC(=O)Nc1nnc(-c2ccncc2)s1
MIC90 [1]: > 200 µM
MIC90 [2]: 192 µM (≈ 62.4 µg/mL)

O=C(Nc1nnc(-c2cccc([N+](=O)[O-])c2)s1)c1ccc([N+](=O)[O-])cc1
MIC90 [1]: 134 µM (≈ 49.8 µg/mL)
IC50 (Vero): 268 µM
MIC90 [2]: 33 µM (≈ 12.3 µg/mL)

COc1ccc(C(=O)Nc2nnc(-c3ccc([N+](=O)[O-])cc3)s2)cc1
MIC90 [1]: 140 µM (≈ 49.9 µg/mL)
IC50 (Vero): 278 µM
MIC90 [2]: 35 µM (≈ 12.5 µg/mL)

O=C(Nc1nnc(-c2ccncc2)s1)C(Cl)(Cl)Cl
MIC90 [1]: > 200 µM
MIC90 [2]: > 200 µM

CC(Cl)CC(=O)Nc1nnc(-c2cccc([N+](=O)[O-])c2)s1 (stereo not drawn)
MIC90 [1]: > 200 µM
MIC90 [2]: > 200 µM

CC(C)(C)C(=O)Nc1nnc(-c2cccc([N+](=O)[O-])c2)s1
MIC90 [1]: > 200 µM
MIC90 [2]: 204 µM (≈ 62.5 µg/mL)

CN[C@@H]1C[C@H]2O[C@@](C)([C@@H]1OC)n1c3ccccc3c3c4c(c5c6ccccc6n2c5c31)C(=O)NC4 [STAUROSPORINE]
IC50 (Vero): 0.028 µM

O=C(Nc1nnc(-c2ccc([N+](=O)[O-])cc2)s1)c1ccccc1
MIC90 [1]: 306 µM (≈ 99.9 µg/mL)
MIC90 [2]: 38 µM (≈ 12.4 µg/mL)

O=C(Cl)CCCCC(=O)Nc1nnc(-c2cccc([N+](=O)[O-])c2)s1
MIC90 [1]: > 200 µM
MIC90 [2]: 135 µM (≈ 49.8 µg/mL)

COc1ccc(C(=O)Nc2nnc(-c3cccc([N+](=O)[O-])c3)s2)cc1
MIC90 [1]: 280 µM (≈ 99.8 µg/mL)
MIC90 [2]: 35 µM (≈ 12.5 µg/mL)

CC(C)(C)C(=O)Nc1nnc(-c2ccncc2)s1
MIC90 [1]: > 200 µM
MIC90 [2]: 238 µM (≈ 62.4 µg/mL)

O=C(CCCCl)Nc1nnc(-c2ccncc2)s1
MIC90 [1]: > 200 µM
MIC90 [2]: 221 µM (≈ 62.5 µg/mL)

C/C=C/C(CCC)N(C(=O)c1ccccc1)c1nnc(-c2ccc([N+](=O)[O-])cc2)s1 (stereo not drawn)
MIC90 [1]: > 200 µM
MIC90 [2]: 117 µM (≈ 49.4 µg/mL)

O=C(Nc1nnc(-c2ccncc2)s1)c1cccs1
MIC90 [1]: > 200 µM
MIC90 [2]: 21 µM (≈ 6.06 µg/mL)

CCC(=O)Nc1nnc(-c2ccc([N+](=O)[O-])cc2)s1
MIC90 [1]: > 200 µM
MIC90 [2]: 89 µM (≈ 24.8 µg/mL)

NNC(=O)c1ccncc1 [ISONIAZID]
MIC90 [1]: > 200 µM
MIC90 [2]: 3.64 µM (≈ 0.499 µg/mL)

O=C(CCCCl)Nc1nnc(-c2ccc([N+](=O)[O-])cc2)s1
MIC90 [1]: > 200 µM
MIC90 [2]: 153 µM (≈ 50 µg/mL)

CCCCC(=O)Nc1nnc(-c2ccncc2)s1
MIC90 [1]: 381 µM (≈ 100 µg/mL)
MIC90 [2]: 95 µM (≈ 24.9 µg/mL)
